Results on four molecules are retold here after ChEMBL document CHEMBL1687722, “Mode of action of Ranbezolid against staphylococci and structural modeling studies of its interaction with ribosomes” (Antimicrob Agents Chemother, 2009).

pIC50: −log10 of the molar value. ≈ marks a conversion by molar mass, not a printed value. Calls of active or inactive are those of the source. No cut-off for these calls is given here. Some results are limits rather than exact numbers.

By pIC50 is commonly meant the IC50 on a negative log10 scale, so that one unit is a factor of ten. Read a low pIC50 as a high IC50. In general, MIC refers to the lowest concentration found to suppress growth. A lower MIC goes with a more susceptible organism.

Assay [1] relates to Staphylococcus aureus. In words: Induction of bacterial membrane damage in Staphylococcus aureus ATCC 25923 at 15 uM by BacLight assay. The assay is classed as functional. In a few lines:
(§1)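 Mid-log cells (overnight MHB culture at 37°C, diluted 1:100, grown to OD600 0.5–0.6) washed in water, diluted 1:20 into water containing compound, shaken 15–30 min at room temperature (25°C). Washed, adjusted to OD670 0.325, stained with BacLight reagent (3 µl/ml) for 15 min in the dark. Syto 9 (480/500 nm)/propidium iodide (490/635 nm) fluorescence ratio expressed versus control; <40% of control indicates membrane damage.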

Assay [2] concerns Staphylococcus epidermidis. In words: Induction of bacterial membrane damage in Staphylococcus epidermidis ATCC 23760 at 15 uM by BacLight assay. The assay is classed as functional. A digest of the protocol: as §1
Assay [3] has as its system Staphylococcus aureus. As to the kind of experiment: Inhibition of RNA synthesis in Staphylococcus aureus ATCC 25923 assessed as incorporation of [3H]uridine at 2 ug/ml by liquid scintillation counter. The assay is classed as functional, organism-based. In a few lines:
(§2)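 Whole-cell macromolecular synthesis. Cells grown in MHB to early log phase (OD600 0.3) were given a labelled precursor: [3H]thymidine, [3H]uridine or [3H]N-acetylglucosamine at 1 µCi/ml, or [14C]isoleucine or [14C]acetate at 0.1 µCi/ml. Drug was added 5 min later. Macromolecules were precipitated with ice-cold TCA (5% final), filtered, dried overnight at 37°C and counted by scintillation. A pathway-specific antibiotic was run as positive control.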

Assay [4] concerns Staphylococcus epidermidis. In words: Inhibition of protein synthesis in Staphylococcus epidermidis ATCC 23760 assessed as incorporation of [14C]isoleucine at 2 ug/ml by liquid scintillation counter. The assay is classed as functional, organism-based. In a few lines:
as §2

The nature of assay [5]: Inhibition of ribosomal activity in Escherichia coli S30 by coupled transcription/translation assay. The assay is classed as subcellular, Ribosome. A digest of the protocol: (§3)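 Cell-free coupled transcription/translation of a luciferase gene, using E. coli S30 extract (bacterial) or a TNT kit (mammalian ribosomes). Percent inhibition of luciferase activity across a range of drug concentrations was calculated relative to the no-drug control.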

Assay [6] concerns Staphylococcus epidermidis. In words: Induction of bacterial membrane damage in Staphylococcus epidermidis ATCC 23760 at 4 ug/mL by BacLight assay. The assay is classed as functional, organism-based. A digest of the protocol: (§4)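 BacLight membrane integrity. Mid-log MHB cultures (OD600 0.5–0.6) were washed and resuspended in water, then exposed to drug at 1–8 µg/ml for 15–30 min at room temperature (25°C) with shaking. Cells were washed, set to OD670 0.325 and stained with Syto 9/propidium iodide for 15 min in the dark. The Syto 9 (480/500 nm) to PI (490/635 nm) fluorescence ratio was compared with untreated controls. Valinomycin and CCCP served as positive controls.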

The subject of assay [7] is Staphylococcus aureus. In words: Induction of bacterial membrane damage in Staphylococcus aureus ATCC 25923 at 4 ug/mL by BacLight assay. In kind it is functional, organism-based. In a few lines: as §4
Assay [8] concerns Staphylococcus epidermidis. As to the kind of experiment: Inhibition of DNA synthesis in Staphylococcus epidermidis ATCC 23760 assessed as incorporation of [3H]thymidine at 2 ug/ml by liquid scintillation counter. The assay is classed as functional, organism-based. A digest of the protocol:
as §2

In assay [9] the test system is Staphylococcus epidermidis. In words: Inhibition of lipid synthesis in Staphylococcus epidermidis ATCC 23760 assessed as incorporation of [14C]acetate at 2 ug/ml after 60 mins by liquid scintillation counter. In kind it is functional, organism-based. A digest of the protocol: as §2
Assay [10] deals with Staphylococcus epidermidis. In words: Inhibition of RNA synthesis in Staphylococcus epidermidis ATCC 23760 assessed as incorporation of [3H]uridine at 2 ug/ml by liquid scintillation counter. The assay is classed as functional, organism-based. In a few lines: as §2
The test system of assay [11] is Staphylococcus epidermidis. As to the kind of experiment: Inhibition of cell wall synthesis in Staphylococcus epidermidis ATCC 23760 assessed as incorporation of [3H]N-acetylglucosamine at 2 ug/ml after 60 mins by liquid scintillation counter. The assay is classed as functional, organism-based. A digest of the protocol:
as §2

Assay [12] relates to Staphylococcus epidermidis. As to the kind of experiment: Bacteriostatic activity against Staphylococcus epidermidis ATCC 23760 at 4 X MIC after 24 hrs by time-kill analysis. The assay is classed as functional, organism-based.
For assay [13], the system named is Staphylococcus aureus. In words: Bacteriostatic activity against Staphylococcus aureus ATCC 25923 at 8 times MIC after 30 hrs by time-kill analysis. The assay is classed as functional, organism-based.
For assay [14], the system named is Staphylococcus aureus. As to the kind of experiment: Inhibition of protein synthesis in Staphylococcus aureus ATCC 25923 assessed as incorporation of [14C]isoleucine at 2 ug/ml by liquid scintillation counter. In kind it is functional, organism-based. In a few lines:
as §2

Assay [15] relates to Staphylococcus aureus. In words: Inhibition of DNA synthesis in Staphylococcus aureus ATCC 25923 assessed as incorporation of [3H]thymidine at 2 ug/ml by liquid scintillation counter. The assay is classed as functional, organism-based. In a few lines:
as §2

The subject of a further assay is Ribosome. As to the kind of experiment: Inhibition of mammalian ribosomal activity by coupled transcription/translation assay. The assay is classed as subcellular. In a few lines:
as §3

Assay [16] relates to Staphylococcus epidermidis. As to the kind of experiment: Antimicrobial activity against Staphylococcus epidermidis ATCC 23760 by microdilution method. In kind it is functional. In a few lines:
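MIC determined by broth microdilution in the course of the macromolecular synthesis work; cultures grown in Mueller-Hinton broth.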
On the technique in general: Broth dilution looks for growth in wells or tubes with falling amounts of substance.

Assay [17] deals with Staphylococcus epidermidis. As to the kind of experiment: Bactericidal activity against Staphylococcus epidermidis ATCC 23760 at 8 ug/ml after 4 hrs by time-kill analysis. The assay is classed as functional, organism-based.
Assay [18] deals with Staphylococcus epidermidis. In words: Induction of bacterial membrane damage in Staphylococcus epidermidis ATCC 23760 at 2 ug/mL by BacLight assay relative to untreated control. The assay is classed as functional. In a few lines:
as §4

In assay [19] the test system is Staphylococcus epidermidis. In words: Inhibition of lipid synthesis in Staphylococcus epidermidis ATCC 23760 assessed as incorporation of [14C]acetate at 1 ug/ml after 60 mins by liquid scintillation counter. The assay is classed as functional, organism-based. A digest of the protocol: as §2
Assay [20] relates to Staphylococcus epidermidis. In words: Induction of bacterial membrane damage in Staphylococcus epidermidis ATCC 23760 at 2 to 8 ug/mL by BacLight assay. The assay is classed as functional, organism-based. In a few lines:
as §4

For assay [21], the system named is Staphylococcus aureus. In words: Bactericidal activity against Staphylococcus aureus ATCC 25923 at 16 ug/ml by time-kill analysis. In kind it is functional, organism-based.
In assay [22] the test system is Staphylococcus epidermidis. As to the kind of experiment: Inhibition of RNA synthesis in Staphylococcus epidermidis ATCC 23760 assessed as incorporation of [3H]uridine at 1 ug/ml by liquid scintillation counter. The assay is classed as functional, organism-based. In a few lines:
as §2

Assay [23] has as its system Staphylococcus aureus. As to the kind of experiment: Antimicrobial activity against Staphylococcus aureus ATCC 25923 by microdilution method. In kind it is functional.
The test system of assay [24] is Staphylococcus epidermidis. In words: Inhibition of cell wall synthesis in Staphylococcus epidermidis ATCC 23760 assessed as incorporation of [3H]N-acetylglucosamine at 1 ug/ml after 60 mins by liquid scintillation counter. In kind it is functional, organism-based. A digest of the protocol: as §2
Assay [25] concerns Staphylococcus epidermidis. In words: Bactericidal activity against Staphylococcus epidermidis ATCC 23760 by time-kill analysis. In kind it is functional.
In assay [26] the test system is Staphylococcus epidermidis. In words: Bactericidal activity against Staphylococcus epidermidis ATCC 23760 at 4 ug/ml after 6 hrs by time-kill analysis. The assay is classed as functional, organism-based.
Assay [27] deals with Staphylococcus aureus. In words: Inhibition of RNA synthesis in Staphylococcus aureus ATCC 25923 assessed as incorporation of [3H]uridine at 1 ug/ml by liquid scintillation counter. The assay is classed as functional, organism-based. In a few lines: as §2
The test system of assay [28] is Staphylococcus epidermidis. In words: Inhibition of DNA synthesis in Staphylococcus epidermidis ATCC 23760 assessed as incorporation of [3H]thymidine at 1 ug/ml by liquid scintillation counter. The assay is classed as functional, organism-based. A digest of the protocol:
as §2

Assay [29] concerns Staphylococcus epidermidis. As to the kind of experiment: Inhibition of protein synthesis in Staphylococcus epidermidis ATCC 23760 assessed as incorporation of [14C]isoleucine at 1 ug/ml by liquid scintillation counter. In kind it is functional, organism-based. In a few lines: as §2
For assay [30], the system named is Staphylococcus epidermidis. As to the kind of experiment: Induction of bacterial membrane damage in Staphylococcus epidermidis ATCC 23760 at 1 ug/mL by BacLight assay relative to untreated control. The assay is classed as functional, organism-based. In a few lines: as §4
The test system of assay [31] is Staphylococcus aureus. As to the kind of experiment: Inhibition of DNA synthesis in Staphylococcus aureus ATCC 25923 assessed as incorporation of [3H]thymidine at 1 ug/ml by liquid scintillation counter. In kind it is functional, organism-based. A digest of the protocol:
as §2

Assay [32] in a line: Ratio of IC50 for mammalian ribosomal activity to ribosomal activity in Escherichia coli S30 by coupled transcription/translation assay. The assay is classed as subcellular. The following applies: Ribosome.
Assay [33] concerns Staphylococcus aureus. As to the kind of experiment: Inhibition of protein synthesis in Staphylococcus aureus ATCC 25923 assessed as incorporation of [14C]isoleucine at 1 ug/ml by liquid scintillation counter. In kind it is functional, organism-based. In a few lines:
as §2

The test system of assay [34] is Staphylococcus epidermidis. As to the kind of experiment: Induction of bacterial membrane damage in Staphylococcus epidermidis ATCC 23760 at 100 uM by BacLight assay. In kind it is functional. A digest of the protocol: as §1
Assay [35] concerns Staphylococcus aureus. As to the kind of experiment: Induction of bacterial membrane damage in Staphylococcus aureus ATCC 25923 at 100 uM by BacLight assay. In kind it is functional. In a few lines:
as §1

With `N#CC(C#N)=NNc1cccc(Cl)c1` [CARBONYL CYANIDE M-CHLOROPHENYLHYDRAZONE], the Activity (with Staphylococcus aureus [1]; in assay [2]) was less than 40% in each case.
`CC(=O)NC[C@H]1CN(c2ccc(N3CCOCC3)c(F)c2)C(=O)O1` [LINEZOLID]: the inhibition result (in the assay on Staphylococcus aureus [3]; in assay [8]; in assay [10]; in the assay on Staphylococcus aureus [15]) was “inactive” throughout. Also, the inhibition result (in assay [4]; in [9]; in assay [11]; in the assay on Staphylococcus aureus [14]) was “Active” each time. Moreover, the pIC50 in assay [5] is 4.00; in the assay on Ribosome it was 1.92. Further, the result (in assay [6]; with Staphylococcus aureus [7]) was inactive. The outcome (in assay [12]; in the assay on Staphylococcus aureus [13]) was Active. For the same molecule, the MIC in assay [16] is 2 µg/mL (≈ 5.93 µM).
Regarding `CC(=O)NC[C@H]1CN(c2ccc(N3CCN(Cc4ccc([N+](=O)[O-])o4)CC3)c(F)c2)C(=O)O1` [RANBEZOLID], the outcome (in assay [17]; in assay [20]; in the assay on Staphylococcus aureus [21]; in assay [6]; in [26]; with Staphylococcus aureus [13]) was Active. The Activity in [18] was determined as 50%; in [25] it was 99.9%. In addition, the inhibition result (in [19]; in assay [24]; in assay [29]; in the assay with Staphylococcus aureus [33]) was “Active” in each case. Further, the pIC50 was 4.77 in [5] and 1.83 in the assay with Ribosome. For the same molecule, the inhibition result (in [22]; in the assay on Staphylococcus aureus [27]; in assay [28]; in the assay with Staphylococcus aureus [31]) was “inactive” throughout. Besides, the MIC (against Staphylococcus aureus [23]; in assay [16]) was 1 µg/mL (≈ 2.17 µM) each time. In addition, the outcome (with Staphylococcus aureus [7]; in assay [30]) was inactive. Also, the Ratio in [32] came out at 865.
Consider `CC(C)[C@@H]1NC(=O)[C@H](C)OC(=O)[C@@H](C(C)C)NC(=O)[C@@H](C(C)C)OC(=O)[C@H](C(C)C)NC(=O)[C@H](C)OC(=O)[C@@H](C(C)C)NC(=O)[C@@H](C(C)C)OC(=O)[C@H](C(C)C)NC(=O)[C@H](C)OC(=O)[C@@H](C(C)C)NC(=O)[C@@H](C(C)C)OC1=O` [VALINOMYCIN], for which the Activity (in assay [34]; in the assay with Staphylococcus aureus [35]) was less than 40% each time.
